Source: PubChem (several laboratories)
TWEAK-Fn14 inh: inhibitors of TWEAK-Fn14 signaling, primary screen, luciferase reporter cells, uHTS. AID 1159606, 2016. hit rate 2% among 360,000. TWEAK-stimulated Fn14 reporter cells, luciferase luminescence, 8 h. inhibition, % at 10 µM; in the data active = inhibition above about 50%
CaV13 ICDI inh: Disruptors of the CACNA1D IQ motif to Ca2+-dependent inactivation inhibitor domain association, primary screening, Förster resonance energy transfer in intact living …; hit rate 0.098% among 340,000; HEK cells, CFP/YFP FRET ICDI-IQ, plate reader, 10 min; percent FRET-ratio fall versus neutral wells; inhibition, % at 12.3 µM; AID 743397;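 active = mean replicate inhibition of at least 30% and at least 1% of replicates passing that level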
TROY NFkB inh: inhibitors of TROY-driven NF-kB signaling, primary screen, Q293 LMP1-TROYcd cells, NF-kB luciferase, uHTS; Q293 LMP1-TROYcd NF-kB luciferase reporter, 4 h; inhibition, % at 10 µM; hit rate 0.98% among 360,000; AID 1347056, 2019;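 active = compounds whose plate-normalised and pattern-corrected inhibition of the luciferase reporter signal at the single screening dose is 50% or more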
Xi reactivation: activators of inactive X chromosome reactivation, primary screen, imaging, XiGFP fibroblasts, GFP high-content imaging, set 2; activation, % at 7.58 µM; XiGFP mouse fibroblasts, % GFP-positive cells imaging, 3 d; cells co-treated with 5-aza-dC sensitizer; scaled so ellipticine positive control = 100%; hit rate 0.055% among 360,000;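 active = mean normalized replicate activation at least 10% and every replicate at or above 10%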
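System: 68-5-11 XiGFP fibroblast line | Buffer or medium: DMEM containing 5-aza-dC | Compound: Single point | Times: Compounds 3 days, fix/stain 15 min at room temperature | Benchmarks: Positive control ellipticine, 6 µM final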
LGR2 antag: inhibitors of bursicon-induced LGR2 CRE-luciferase signal, primary screen, cell-based, HEK293, CRE-luciferase reporter, bursicon stimulation. Drosophila bursicon receptor LGR2 (rickets). bursicon-stimulated, 4 h. inhibition, % at 9.99 µM. hit rate 0.35% among 380,000;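 active = drop in luminescence signal, shown as inhibition above about 50% in the replicate tests, limit read from the data, passing the limit was not always enough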;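 also: agonist challenge used bursicon conditioned medium at about half maximal strength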
A number is an active result; 0 = inactive; - = not tested or not shown. Sampled rows, rich in hits. Any-hit rate of the full collection: about 2%.

SMILES	TWEAK-Fn14 inh	CaV13 ICDI inh	TROY NFkB inh	Xi reactivation	LGR2 antag
CC(=O)NC12CC3CC(C1)CC(C(=O)OCC(=O)NC(=O)c1cccn1C)(C3)C2	0	0	0	-	-
Brc1ccc(-c2noc(-c3ccccn3)n2)o1	0	0	0	0	0
CC(=O)c1ccc(NC(=O)c2ccc(NC(=O)CCS(=O)(=O)c3cccs3)cc2)cc1	0	0	51	0	0
O=C(/C=C/c1ccc2c(c1)OCCCO2)c1ccccc1O	75	0	56	0	0
COc1ccc(Nc2nc(N3CCCC3)c3ccccc3n2)cc1	0	0	0	-	-
O=C1c2ccccc2C(=O)C12OC2c1ccc(Cl)cc1Cl (configuration not stated)	72	0	0	0	0
O=C(Nc1ccc(C(F)(F)F)cc1)N[C@H]1CC[C@H](CC(=O)N2CCCCC2)O[C@H]1CO	-	-	-	0	0
CCOC(=O)N1CCN(C(=O)CSCC(=O)Nc2nc(-c3ccc(-c4ccccc4)cc3)cs2)CC1	93	0	57	0	51
O=C1OC(c2ccccc2)(c2cc(Br)ccc2O)c2ccccc21 (configuration not stated)	56	0	74	0	0
CCC(=O)/C=C1/Sc2ccccc2N1CC	0	0	0	-	0
COc1cccc(NC(=O)C2CCN(c3cnccn3)CC2)c1	98	0	0	0	0
CC(=O)OC1COC(N2CCc3cc(Br)c([N+](=O)[O-])cc32)C(OC(C)=O)C1OC(C)=O (configuration not stated)	0	0	0	-	-
COc1ccccc1N1CCN(c2ncc(C(=O)N3CCN(c4cccc(Cl)c4)CC3)c3ccccc23)CC1	80	0	0	0	0
C/C=C/c1ccc2c(c1)O[C@H](CN(C)C(=O)C1CCOCC1)[C@@H](C)CN([C@@H](C)CO)S2(=O)=O	-	-	-	0	0
Cc1ccc(/C=C/C(=O)c2ccccc2O)cc1	0	0	0	0	0
Cc1ccc(C(=O)c2cccc(N)c2)cc1C	52	0	0	0	0
Cc1cc(C=C2C(=O)c3ccccc3C2=O)c(C)n1-c1ccccc1	89	0	0	-	-
C[C@@H]1CN([C@@H](C)CO)C(=O)c2cc(NC(=O)NC3CCCCC3)ccc2O[C@H]1CN(C)Cc1ccc(C(=O)O)cc1	-	-	-	0	0
COCC#Cc1ccc2c(c1)O[C@H](CN(C)C(=O)CC1CC1)[C@H](C)CN([C@@H](C)CO)S2(=O)=O	-	-	-	0	0
CCOC(=O)c1sc(NC(=O)Nc2ccc(Cl)cc2)cc1C	67	0	0	-	-
COc1cc(/C=C2\SC(=O)N(c3cccc(Cl)c3)C2=O)cc([N+](=O)[O-])c1O	0	0	0	0	0
O=C(Cn1ncc(N2CCCC2)c(Cl)c1=O)c1ccc(Cl)cc1	0	0	0	0	0
C[C@@H]1CN([C@H](C)CO)S(=O)(=O)c2ccc(C#Cc3ccc(F)cc3)cc2O[C@@H]1CN(C)S(=O)(=O)c1ccc(F)cc1	-	-	-	0	0
O=C(Oc1c(Cl)cc(Cl)c2cccnc12)c1cccs1	109	0	0	-	-
O=C(c1ccc2c(=O)n(Cc3ccc(Cl)cc3)c(=S)[nH]c2c1)N1CCOCC1	75	0	0	0	0
SMILES	TWEAK-Fn14 inh	CaV13 ICDI inh	TROY NFkB inh	Xi reactivation	LGR2 antag
C[C@H](CO)N1C[C@H](C)[C@@H](CN(C)C(=O)c2cnccn2)Oc2cc(Br)ccc2S1(=O)=O	-	-	-	0	0
Cc1ccc(S(=O)(=O)N[C@@H]2CC[C@@H](CC(=O)NCc3ccccc3F)O[C@@H]2CO)cc1	-	-	-	0	0
CCC(C)NC(=O)c1cc2cc3ccc(OC)cc3nc2s1 (configuration not stated)	51	0	0	-	-
CS(=O)(=O)N(CC(=O)Nc1ccccc1C(=O)NCc1ccco1)c1ccc2c(c1)OCCO2	0	0	0	-	-
COc1ccc(CC(=O)OCC(=O)NCc2ccc(F)cc2)cc1	0	0	0	0	0
CCOc1ccc(N(CC(=O)NC2CC3CCC2C3)S(=O)(=O)c2ccccc2)cc1 (configuration not stated)	56	0	0	0	0
